Data on one molecule can be found in ChEMBL document CHEMBL4382255, “Design, synthesis and activity of Mnk1 and Mnk2 selective inhibitors containing thieno[2,3-d]pyrimidine scaffold” (Eur J Med Chem, 2019).

Series [1] deals with MAP kinase-interacting serine/threonine-protein kinase 2 (Mus musculus) (UniProt Q8CDB0). The series can be described thus: Inhibition of MNK2 in MNK1-knockout C57BL/6J mouse embryonic fibroblasts assessed as decrease in eIF4E phosphorylation at 0.5 uM after 2 hrs by Western blot analysis. Put shortly:
(§1)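 MEFs from E13.5 C57BL/6J embryos, wild-type, MNK1-KO or MNK2-KO (DMEM, 10% FBS), treated 2 h with inhibitor at indicated concentrations, including a lower-concentration series in MNK1-KO cells; CGP57380 at 50 μM as reference. Lysates analysed by SDS-PAGE/western blot for P-eIF4E; quantified from three independent experiments, SEM.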
(A western blot detects proteins with antibodies after separation by electrophoresis.)

The target of series [2] is MAP kinase-interacting serine/threonine-protein kinase 1 (Homo sapiens) (UniProt Q9BUB5). In words: Inhibition of GST-fused MNK1a (unknown origin) expressed in HEK293 cells using eIF4E as substrate after 30 mins by Western blot analysis. It counts as cell-based. Put shortly:
(§2)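 GST-MNK1a or GST-MNK2a expressed in transfected HEK293 cells, purified by glutathione pull-down. Incubated in 25 mM Tris-HCl pH 7.5, 50 mM KCl, 2 mM MgCl₂ with 20 µM ATP and 65 ng E. coli-expressed eIF4E, 30 °C, 30 min, ± inhibitor. Stopped with sample buffer; immunoblotted for P-eIF4E Ser209, eIF4E and GST. Conditions pre-set within linear range.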

The subject of series [3] is MDA-MB-231. In words: Cell cycle arrest in human MDA-MB-231 cells at 0.3 to 6 uM after 2 hrs by propidium iodide staining-based flow cytometric analysis. The class given is ADME. The note with it: mda-mb-231, 2 h. Put shortly: (§3)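 MDA-MB-231 cells seeded at 5 x 10^5 cells/well, allowed 24 h to attach, then treated with inhibitor or vehicle. Harvested at ~70% confluence, fixed in methanol ≥2 h, stained with 1 µg/ml propidium iodide; ~20,000 cells analysed by flow cytometry for cell-cycle phase proportions including sub-G0. Mean ± SEM, n=5.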

For series [4], the target named is T1, MAP kinase-interacting serine/threonine-protein kinase 1/2 (Homo sapiens) (UniProt Q9HBH9+Q9BUB5). In words: Inhibition of MNK in human MDA-MB-231 cells assessed as decrease in eIF4E phosphorylation at 1 uM after 2 hrs by Western blot analysis. It counts as cell-based. Put shortly: (§4)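 MDA-MB-231 cells treated with inhibitor at indicated concentrations for 2 h, or at 3 μM for times up to 72 h (DMSO vehicle <0.05%). Cells lysed in RIPA buffer; supernatants analysed by SDS-PAGE and western blot for P-eIF4E and total eIF4E. CGP57380 at 30 μM as reference.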

Series [5] has as its target MAP kinase-interacting serine/threonine-protein kinase 1 (Mus musculus) (UniProt O08605). In words: Inhibition of MNK1 in C57BL/6J mouse embryonic fibroblasts assessed as decrease in eIF4E phosphorylation at 0.1 to 0.3 uM after 2 hrs by Western blot analysis relative to control. Put shortly: as §1
Series [6] shares this target. In words: Inhibition of MNK1 in C57BL/6J mouse embryonic fibroblasts assessed as decrease in eIF4E phosphorylation at 5 uM after 2 hrs by Western blot analysis. Put shortly: as §1
The next series has as its system 3T3-L1. The series can be described thus: Effect on total eIF4E protein level in mouse 3T3L1 cells at 3 uM after 2 hrs by Western blot analysis. The note with it: 3t3-l1, 2 h. The class given is ADME, cell-based. Put shortly: (§5)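 Mouse 3T3-L1 pre-adipocytes (DMEM high glucose, 10% heat-inactivated FBS, 37 °C, 5% CO₂) treated 2 h with compounds at 3 μM or lower concentrations down to 0.1 μM final; DMSO vehicle 0.03-0.05% final. RIPA lysates cleared, equal protein resolved by SDS-PAGE, immunoblotted for P-eIF4E and total eIF4E, fluorescent secondary detection.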

The target of series [7] is Mitogen-activated protein kinase 1 and 3 (ERK2 and ERK1) (Mus musculus) (UniProt P63085+Q63844). The series can be described thus: Stimulation of ERK1/2 phosphorylation at Thr202/Tyr204 residues in mouse 3T3L1 cells at 0.1 to 5 uM after 2 hrs by Western blot analysis. It counts as cell-based. Put shortly: (§6)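 3T3-L1 cells treated 2 h with inhibitor at indicated concentrations (DMSO <0.05% v/v). RIPA lysates, equal protein by Bradford, SDS-PAGE and western blot with phospho-specific antibodies (ERK, RSK, PKB Ser473, 4E-BP1, rpS6); fluorescent secondary imaging. Quantified from three independent experiments, SEM error bars.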

The species entered for series [8] is Mus musculus. The series can be described thus: Inhibition of mTORC1 in mouse 3T3L1 cells assessed as reduction in rpS6 phosphorylation at Ser240/244 residues at 0.1 to 5 uM after 2 hrs by Western blot analysis. It counts as cell-based. Put shortly: as §6
For series [9], the species on record is Mus musculus. The series can be described thus: Inhibition of mTORC1 in mouse 3T3L1 cells assessed as reduction in 4EBP1 at Ser65 residue phosphorylation at 0.1 to 5 uM after 2 hrs by Western blot analysis. It counts as cell-based. Put shortly: as §6
Series [10] has as its target MAP kinase-interacting serine/threonine-protein kinase 1 (Mus musculus) (UniProt O08605). The series can be described thus: Inhibition of MNK1 in MNK2-knockout C57BL/6J mouse embryonic fibroblasts assessed as decrease in eIF4E phosphorylation at 0.3 to 5 uM after 2 hrs by Western blot analysis. Put shortly: as §1
In series [11] the target is MAP kinase-interacting serine/threonine-protein kinase 2 (Homo sapiens) (UniProt Q9HBH9). The series can be described thus: Inhibition of GST-fused MNK2a (unknown origin) expressed in HEK293 cells using eIF4E as substrate after 30 mins by Western blot analysis. The class given is cell-based. Put shortly: as §2
In series [12] the test system is MDA-MB-231. The series can be described thus: Antimigratory activity against human MDA-MB-231 cells after 24 hrs by DAPI staining-based Transwell assay. It counts as functional, cell-based. Put shortly: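 MDA-MB-231 cells pre-treated with inhibitor 60 min, then 3 x 10⁵ cells seeded into 8 μm-pore Transwell inserts pre-coated with 10 μg/ml collagen (collagen as attractant). After 24 h, migrated cells in bottom well stained with DAPI, imaged at ×10 and counted. Triplicate assays, mean ± SEM.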

The nature of series [13]: Inhibition in C57BL/6J mouse embryonic fibroblasts assessed as decrease in eIF4E phosphorylation at 0.1 to 0.3 uM after 2 hrs by Western blot analysis relative to control.
The species entered for series [14] is Mus musculus. In words: Inhibition of MNK in mouse 3T3L1 cells assessed as reduction of eIF4E phosphorylation at 0.1 uM after 2 hrs by Western blot analysis. It counts as cell-based. Put shortly:
as §5

The target of series [15] is MAP kinase-interacting serine/threonine-protein kinase 2 (Mus musculus) (UniProt Q8CDB0). In words: Inhibition of MNK2 in C57BL/6J mouse embryonic fibroblasts assessed as decrease in eIF4E phosphorylation at 5 uM after 2 hrs by Western blot analysis. Put shortly: as §1
The species entered for series [16] is Mus musculus. In words: Inhibition of MNK in mouse 3T3L1 cells assessed as reduction of eIF4E phosphorylation at 3 uM after 2 hrs by Western blot analysis. The class given is cell-based. Put shortly: as §5
The test system of series [17] is MDA-MB-231. In words: Cell cycle arrest in human MDA-MB-231 cells assessed as accumulation of cells at sub-G0 phase at 0.3 to 6 uM after 2 hrs by propidium iodide staining-based flow cytometric analysis. Conditions: mda-mb-231, 2 h. The class given is ADME. Put shortly:
as §3
(In general: A flow cytometer gives signals particle by particle.)

Series [18] addresses MAP kinase-interacting serine/threonine-protein kinase 2 (Mus musculus) (UniProt Q8CDB0). In words: Inhibition of MNK2 in MNK1-knockout C57BL/6J mouse embryonic fibroblasts assessed as decrease in eIF4E phosphorylation at 0.003 to 0.03 uM after 2 hrs by Western blot analysis. Put shortly:
as §1

Series [19] is filed under the species Mus musculus. The series can be described thus: Inhibition of mTORC2 in mouse 3T3L1 cells assessed as reduction in PKB phosphorylation at Ser473 residue at 0.1 to 5 uM after 2 hrs by Western blot analysis. It counts as cell-based. Put shortly:
as §6

Series [20] deals with T1, MAP kinase-interacting serine/threonine-protein kinase 1/2 (Homo sapiens). In words: Inhibition of MNK in human MDA-MB-231 cells assessed as decrease in eIF4E phosphorylation at 3 uM up to 72 hrs by Western blot analysis. It counts as cell-based. Put shortly: as §4
The species entered for series [21] is Mus musculus. The series can be described thus: Stimulation of ERK signalling in mouse 3T3L1 cells assessed as increase in RSK phosphorylation at […] residue at 0.1 to 5 uM after 2 hrs by Western blot analysis. The class given is cell-based. Put shortly:
as §6

The structures appear in SMILES notation. Activity calls are given as the source filed them. Unless noted, no cut-off for these calls is given here.

Sequence of MAP kinase-interacting serine/threonine-protein kinase 2 (Mus musculus) (Q8CDB0 whole entry): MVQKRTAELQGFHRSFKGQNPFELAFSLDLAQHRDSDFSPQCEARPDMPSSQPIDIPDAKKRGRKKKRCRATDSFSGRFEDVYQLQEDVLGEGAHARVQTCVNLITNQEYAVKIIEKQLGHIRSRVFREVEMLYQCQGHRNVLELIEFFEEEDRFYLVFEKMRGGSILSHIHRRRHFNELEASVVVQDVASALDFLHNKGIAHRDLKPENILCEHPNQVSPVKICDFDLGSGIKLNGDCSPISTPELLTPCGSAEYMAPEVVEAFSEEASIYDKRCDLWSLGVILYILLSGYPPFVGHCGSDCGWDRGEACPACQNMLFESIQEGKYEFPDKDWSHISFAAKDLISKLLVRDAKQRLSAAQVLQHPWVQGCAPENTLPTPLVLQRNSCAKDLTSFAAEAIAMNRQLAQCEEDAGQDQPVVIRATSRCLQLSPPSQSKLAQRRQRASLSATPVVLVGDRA
Sequence of MAP kinase-interacting serine/threonine-protein kinase 1 (Mus musculus) (O08605 whole entry, the tested form may be a part): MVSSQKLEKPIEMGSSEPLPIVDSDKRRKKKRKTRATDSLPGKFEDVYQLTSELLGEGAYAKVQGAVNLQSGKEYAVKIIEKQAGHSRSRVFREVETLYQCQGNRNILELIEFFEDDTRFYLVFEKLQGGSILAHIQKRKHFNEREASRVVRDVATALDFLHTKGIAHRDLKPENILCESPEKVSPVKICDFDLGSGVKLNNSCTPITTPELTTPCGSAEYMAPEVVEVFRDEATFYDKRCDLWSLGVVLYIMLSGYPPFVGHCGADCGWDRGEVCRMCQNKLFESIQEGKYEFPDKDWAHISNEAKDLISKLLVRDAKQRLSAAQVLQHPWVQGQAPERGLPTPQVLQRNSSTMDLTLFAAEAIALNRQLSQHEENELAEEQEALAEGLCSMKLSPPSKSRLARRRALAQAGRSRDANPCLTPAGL
Sequence of MAP kinase-interacting serine/threonine-protein kinase 2 (Homo sapiens) (Q9HBH9 whole entry, looked up, the tested form may be a part): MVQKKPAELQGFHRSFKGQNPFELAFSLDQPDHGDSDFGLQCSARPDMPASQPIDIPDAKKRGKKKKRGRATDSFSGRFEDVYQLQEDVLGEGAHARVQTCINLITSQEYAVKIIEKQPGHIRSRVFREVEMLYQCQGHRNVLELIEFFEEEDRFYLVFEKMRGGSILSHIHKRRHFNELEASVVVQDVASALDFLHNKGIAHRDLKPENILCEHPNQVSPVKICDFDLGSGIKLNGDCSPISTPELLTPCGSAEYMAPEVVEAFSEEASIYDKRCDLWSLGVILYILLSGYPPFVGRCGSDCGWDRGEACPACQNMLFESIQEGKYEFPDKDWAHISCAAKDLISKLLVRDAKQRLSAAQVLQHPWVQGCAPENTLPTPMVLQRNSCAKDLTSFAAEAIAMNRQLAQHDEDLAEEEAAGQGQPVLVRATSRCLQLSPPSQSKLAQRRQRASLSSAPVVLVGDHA
Sequence of MAP kinase-interacting serine/threonine-protein kinase 1 (Homo sapiens) (Q9BUB5 whole entry, looked up, the tested form may be a part): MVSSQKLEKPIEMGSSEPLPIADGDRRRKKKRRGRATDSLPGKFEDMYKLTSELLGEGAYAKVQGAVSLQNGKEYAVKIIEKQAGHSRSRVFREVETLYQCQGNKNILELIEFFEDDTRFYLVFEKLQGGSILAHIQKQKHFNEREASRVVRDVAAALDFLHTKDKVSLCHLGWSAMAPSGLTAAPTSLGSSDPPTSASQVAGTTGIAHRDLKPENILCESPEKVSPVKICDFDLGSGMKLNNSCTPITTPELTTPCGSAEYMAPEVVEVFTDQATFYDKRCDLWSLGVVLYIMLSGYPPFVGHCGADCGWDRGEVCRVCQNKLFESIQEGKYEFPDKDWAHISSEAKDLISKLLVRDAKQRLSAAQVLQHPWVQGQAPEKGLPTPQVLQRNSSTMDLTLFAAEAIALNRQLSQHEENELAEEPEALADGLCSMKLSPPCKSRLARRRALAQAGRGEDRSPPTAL
Sequence of Mitogen-activated protein kinase 1 and 3 (ERK2 and ERK1) (Mus musculus) (P63085 whole entry, looked up): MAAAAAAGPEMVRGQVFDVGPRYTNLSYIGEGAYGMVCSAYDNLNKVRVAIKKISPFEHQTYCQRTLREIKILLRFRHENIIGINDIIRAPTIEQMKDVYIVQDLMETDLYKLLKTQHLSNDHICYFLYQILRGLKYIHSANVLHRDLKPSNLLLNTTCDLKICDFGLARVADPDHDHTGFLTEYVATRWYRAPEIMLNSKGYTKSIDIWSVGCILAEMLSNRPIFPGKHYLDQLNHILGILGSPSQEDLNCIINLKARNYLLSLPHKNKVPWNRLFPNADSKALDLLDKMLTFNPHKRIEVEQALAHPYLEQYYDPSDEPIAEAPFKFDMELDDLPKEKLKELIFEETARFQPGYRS
Sequence of Mitogen-activated protein kinase 1 and 3 (ERK2 and ERK1) (Mus musculus) (Q63844 whole entry, looked up): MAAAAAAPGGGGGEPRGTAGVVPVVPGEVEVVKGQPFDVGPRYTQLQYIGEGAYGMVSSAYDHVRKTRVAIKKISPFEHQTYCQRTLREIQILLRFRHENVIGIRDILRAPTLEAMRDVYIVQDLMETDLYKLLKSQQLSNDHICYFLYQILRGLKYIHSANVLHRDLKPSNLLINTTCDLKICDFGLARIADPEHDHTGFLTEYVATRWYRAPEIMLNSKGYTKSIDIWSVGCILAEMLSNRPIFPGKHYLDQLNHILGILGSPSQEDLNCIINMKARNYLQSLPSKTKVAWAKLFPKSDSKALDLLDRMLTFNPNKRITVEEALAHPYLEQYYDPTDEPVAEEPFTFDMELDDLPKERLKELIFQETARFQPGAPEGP

Regarding `Cc1c(C(=O)NCCCN2CCCC2)sc2ncnc(Nc3ccc(F)cc3OC(C)C)c12`, the inhibition result (in series [1]; in series [2]; in series [10]; in [11]; with MDA-MB-231 [12]; in series [18]) was “Active” each time. Besides, the inhibition entry in [20] is “Active”. The Activity result in the series on MDA-MB-231 [3], in the series on 3T3-L1 and with MDA-MB-231 [17] was “Non-Toxic” in each case. The inhibition in series [4] is 100%; in series [5], 50%; in series [6] it was 100%; in series [13], 50%; in series [15], 100%. The outcome (in [7]; in the series filed under Mus musculus [21]) was Active. In addition, the inhibition result in the series listed under Mus musculus [8], in the series filed under Mus musculus [9] and in the series filed under Mus musculus [19] was “inactive” in each case. Moreover, the “inhibition of eIF4E phosphorylation (active/not active)” value in the series listed under Mus musculus [14] is “Active”. In addition, in the series filed under Mus musculus [16], the “MNK inhibition (active/not active)” value is “Active”.

A word on the inhibition: it is the relative decrease from the control value, in per cent.
